Bioassay records deposited in PubChem by several laboratories.
Most compounds without a hit are left out; they make up all but 2.2% or so of the library.
b-catenin transl: beta-catenin nuclear translocation modulation. HeLa beta-catenin nuclear translocation, immunofluorescence imaging. nuclear translocation activity, % at 5 µM. actives 0.3% (n = 190,000). AID 1665;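 active = nuclear translocation activity above 50% at 5 µM, with a well cell count of 50 or more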;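 note: per-cell ratio of nuclear to cytoplasmic median beta-catenin stain intensity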
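Test system: human HeLa cells, native beta-catenin. Compound dosing: 5 µM primary single dose, 0.1% DMSO, 0.02–20 µM confirmation series. Incubation: compound exposure 24 h at 37°C. Detection: beta-catenin immunostaining with DAPI counterstain, 20x imaging, 6 fields/well. Read-out basis: Nuclear/cytoplasmic beta-catenin signal ratio, % activation.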
APP transl inh: APP translation inhibition | SH-SY5Y APP 5'UTR-luciferase reporter, luminescence | inhibition, % at 2 µM | actives 0.82% (n = 190,000);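 active = inhibition above a set limit, derived from the sample mean plus 3 SD, cut at about 45% in these data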
Ba/F3 V617F tox: loss of viability in JAK2V617F-driven Ba/F3 cells; Ba/F3 EpoR-JAK2V617F viability, ATP luminescence; inhibition, % at 5.6 µM; actives 1.1% (n = 220,000);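 active = inhibition above the campaign mean plus 3 SD over all tested compounds, cut at about 24% in these data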;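 note: cytokine-independent growth of Ba/F3 cells driven by EpoR plus mutant JAK2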
MT stabilizer: microtubule stabilizers in HeLa cells; HeLa tubulin immunostaining HCS, 24 h; share of cells brighter than vehicle mean+2SD; % tubulin-high responders, % at 10 µM; actives 0.83% (n = 200,000);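 active = plate Z-score above 3 for both tubulin-high and condensed-nucleus cell shares, with cell loss under 80%, at 10 µM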;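 note: anti alpha tubulin signal scored within the nucleus-defined area of each cell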
BaF3 tox: counter-screen for JAK2V617F inhibitors: parental Ba/F3 viability inhibitors; actives 1.1% (n = 220,000); CellTiter-Glo ATP luminescence; inhibition, % at 5.6 µM;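 active = inhibition above a per-campaign cutoff, the mean inhibition of all tested compounds plus 3 SD, cut at about 27% in these data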
IEC-6 tox: counter-screen for KLF5 inhibitors: cytotoxicity in IEC-6 cells; IEC-6 cytotoxicity, luminescence viability; inhibition, % at 5 µM; actives 0.78% (n = 290,000); AID 1825; in the data active = inhibition above about 22%
Of the large screens only hits and unclear results are named; the others gave an inactive call.

COc1ccc(-c2cc(C(=O)NN)[nH]n2)cc1	APP transl inh 84
CC(C1CCN(Cc2cn(C)nc2-c2cccc(Cl)c2)CC1)N1CCOCC1 (centres undefined)	BaF3 tox 49
CC(=O)Nc1ccc(NC(=O)C(C)OC(=O)C2CC3C=CC2C3)cc1 (centres undefined)	BaF3 tox 57
CCOc1ccccc1-n1c(COc2ccccc2)nnc1SCC(N)=O	APP transl inh 52
Cc1ccc(-c2nc(NCCCO)c3ccccc3n2)cc1	none (no result: b-catenin transl, APP transl inh, Ba/F3 V617F tox, MT stabilizer, BaF3 tox)
CCOc1ncccc1C(=O)NCc1ccc(OC)cc1	MT stabilizer 36 (no result: APP transl inh)
O=C(N/N=C/c1ccc2c(c1)OCO2)c1cc(-c2ccncc2)nc2ccccc12	APP transl inh 67, MT stabilizer 21
CC#CCNCc1ccccc1	BaF3 tox 35
OCCNCc1ccc(OCc2ccc(Cl)cc2Cl)cc1	none
O=C(/C=C/c1ccc(O)cc1)c1ccc(NC2=C(N3CCCCC3)C(=O)c3ccccc3C2=O)cc1	none
CC(C)CN1C(=O)NC2(CCCc3ccccc32)C1=O (centres undefined)	none (no result: b-catenin transl, APP transl inh, Ba/F3 V617F tox, MT stabilizer, BaF3 tox)
CCN(CC)c1nc(-c2cccc(OC)c2O)nc2ccccc12	APP transl inh 52
CC(=O)N1N=C(c2cccc(Cl)c2)OC1c1cccc([N+](=O)[O-])c1 (centres undefined)	none
COc1ccc(/C=C2\CCOC2=O)cc1	none
COc1cc(C(=O)Nc2cc(-c3cn4cccnc4n3)ccc2C)cc(OC)c1OC	none
Cc1nc(C(=O)NNC(=O)c2ccc(Cl)cc2)c(C(F)(F)F)o1	BaF3 tox 31.0 (no result: APP transl inh, MT stabilizer)
O=C(N/N=C/c1ccccn1)c1cc(-c2ccncc2)nc2ccccc12	none
CC(C)(C)c1ccc(-c2noc(CNC(=O)c3ccco3)n2)cc1	none (no result: b-catenin transl, APP transl inh, Ba/F3 V617F tox, MT stabilizer, BaF3 tox)
Cc1ccc2c(C)nc(NC3=NCN(C(C)C)CN3)nc2c1	BaF3 tox 31 (no result: b-catenin transl)
Cc1[nH][nH]c(=O)c1C(c1c(C)[nH][nH]c1=O)c1cn(Cc2ccc(F)cc2)c2ccccc12	MT stabilizer 20
CC(C)c1ccc(NC2CCCN(C(=O)CSc3nncn3C)C2)cc1 (centres undefined)	none (no result: b-catenin transl, APP transl inh, Ba/F3 V617F tox, MT stabilizer, BaF3 tox)
Nc1nonc1C(=O)NCCNCc1cc(Br)ccc1OCc1ccccc1F	Ba/F3 V617F tox 23.8, BaF3 tox 50.8 (no result: b-catenin transl)
O=C(CSc1cccc[n+]1[O-])Nc1c(Br)cc([N+](=O)[O-])cc1Br	none
COCCCNC(=S)NNC(=O)c1cc(Cl)c(O)c(Cl)c1	none (no result: APP transl inh, MT stabilizer)
CC1CCCCN1C(=O)Cn1c(=O)oc2cc(S(=O)(=O)N3CCCC3)ccc21 (centres undefined)	none (no result: b-catenin transl, APP transl inh, Ba/F3 V617F tox, MT stabilizer, BaF3 tox)
Cc1c(C(=O)NCC2CCCO2)oc2ccc3c(c12)C(=O)CC(C)(C)O3 (centres undefined)	BaF3 tox 94
C=C(C)COc1ccc(-c2[nH]ncc2-c2ccc(OC)cc2)c(O)c1	none (no result: APP transl inh, MT stabilizer)
Cc1ccc(C(=O)NC2CCN(S(=O)(=O)c3ccccc3F)CC2)cc1	none (no result: b-catenin transl, APP transl inh, Ba/F3 V617F tox, MT stabilizer, BaF3 tox)
COc1ccc(CN(C(=O)c2cc(=O)c3ccccc3o2)C2CCS(=O)(=O)C2)cc1OC (centres undefined)	none (no result: b-catenin transl, APP transl inh, Ba/F3 V617F tox, MT stabilizer, BaF3 tox)
COc1cc2c(cc1OC)CN(C(=O)c1cc3ccccc3oc1=O)CC2	MT stabilizer 19.2
Cc1cc2nc(N=C(N)N)nc(C)c2cc1C	Ba/F3 V617F tox 73, BaF3 tox 65
Cn1c(=O)c2c(nc3n2CC(COc2ccccc2)O3)n(C)c1=O (centres undefined)	none (no result: b-catenin transl, APP transl inh, Ba/F3 V617F tox, MT stabilizer, BaF3 tox)
Cc1cccc(C)c1Nc1nnc(SCc2cc([N+](=O)[O-])cc3c2OCOC3)s1	APP transl inh 48 (no result: b-catenin transl)
CC(/C=N/NC(=O)c1cc(-c2ccncc2)nc2ccccc12)=C\c1ccco1	APP transl inh 88, MT stabilizer 16
CCOc1ccc(Nc2cc(=O)oc3ccccc23)cc1	MT stabilizer 29
Cc1ccc(C(=O)N2C(CC(=O)Nc3ccc(Cl)cc3)C(=O)NC3CCCCC32)cc1 (centres undefined)	MT stabilizer 20
COc1ccc(OC)c(S(=O)(=O)N/N=C\c2cn(CC(N)=O)c3ccccc23)c1	none (no result: b-catenin transl, APP transl inh, Ba/F3 V617F tox, MT stabilizer, BaF3 tox)
CN(C1=C(N2CCCCC2)C(=O)c2ccccc2C1=O)c1ccccc1	Ba/F3 V617F tox 26, BaF3 tox 65
CCC(=O)Nc1ccc(C(=O)Cn2ncc(Cl)c(Cl)c2=O)cc1	Ba/F3 V617F tox 78, BaF3 tox 45 (no result: APP transl inh, MT stabilizer)
O=C(CSc1n[nH]c(-c2ccccc2O)n1)N1CCCc2ccccc21	MT stabilizer 47.5
C=CCNC(=O)c1onc(CSc2ccc(Cl)cc2)c1C(=O)O	Ba/F3 V617F tox 49, BaF3 tox 35
CCc1ccccc1NC(=S)/N=C(\N)Nc1nc(C)c2cc(C)ccc2n1	Ba/F3 V617F tox 53.7, MT stabilizer 22.6, BaF3 tox 55.4
Cc1ccc(C)c(C(=O)Cn2ncc(Cl)c(Cl)c2=O)c1	none
O=C(O)c1ccc(/C=N/NC(=O)c2cc(-c3cccs3)nc3ccccc23)cc1	none
O=C(N/N=C/c1ccsc1)c1cc(-c2cccs2)nc2ccccc12	MT stabilizer 10
COc1ccc(-c2onc3ccc(Br)cc23)cc1	none
O=C(N/N=C/c1ccsc1)c1cc(-c2ccncc2)nc2ccccc12	APP transl inh 60, MT stabilizer 13
NNC(=O)c1oc2ccccc2c1-n1cccc1	APP transl inh 61.9
CCOc1ccc(-c2cc(C(=O)NN)[nH]n2)cc1	none (no result: b-catenin transl)
COc1cc(NC(=S)N2CCCC2)cc(OC)c1	none (no result: b-catenin transl, APP transl inh, Ba/F3 V617F tox, MT stabilizer, BaF3 tox)
COc1ccc(/C=C2/C(=O)OCc3cc(OC)c(OC)cc32)cc1	APP transl inh 82, Ba/F3 V617F tox 57, MT stabilizer 20, BaF3 tox 28, IEC-6 tox 26
CCCc1cc(=O)[nH]c(SCC(=O)N(C)CC(=O)Nc2ccccc2CC)n1	none
CC[C@@H](C(=O)[C@@H](C)[C@@H](O)[C@H](C)CCc1ccc(C)c(O)c1C(=O)O)[C@H]1O[C@](CC)([C@H]2CC[C@](O)(CC)[C@H](C)O2)C[C@@H]1C	IEC-6 tox 91 (no result: b-catenin transl, APP transl inh, Ba/F3 V617F tox, MT stabilizer, BaF3 tox)
CCN(CC)CCCN(C(=O)c1cccc(C)c1)c1nc(-c2ccc(OC)cc2)cs1	none (no result: b-catenin transl, APP transl inh, Ba/F3 V617F tox, MT stabilizer, BaF3 tox)
O=[N+]([O-])c1cc2c(c(CSc3ncccn3)c1)OCOC2	none
CCOC(=O)c1ccc(N2C(=O)c3n[nH]c(C)c3C2c2ccc(OC)c(OC)c2)cc1 (centres undefined)	MT stabilizer 38
O=S1(=O)CCOCCCN1Cc1ccccc1Br	none (no result: b-catenin transl, APP transl inh, Ba/F3 V617F tox, MT stabilizer, BaF3 tox)
N#C/C(=C/c1ccc(N2CCOCC2)o1)c1ccc(Cl)cc1	Ba/F3 V617F tox 47, MT stabilizer 48, BaF3 tox 56
CSc1ccccc1OCc1cc(C(=O)NC2CCOC2)no1 (centres undefined)	none (no result: b-catenin transl, APP transl inh, Ba/F3 V617F tox, MT stabilizer, BaF3 tox)
CCCc1nc2nc(C)c(NS(=O)(=O)c3ccc(C4CCCCC4)cc3)c(=O)n2[nH]1	none (no result: b-catenin transl, APP transl inh, Ba/F3 V617F tox, MT stabilizer, BaF3 tox)
Cc1nc(NC2=NCN(Cc3ccc4c(c3)OCO4)CN2)nc2ccccc12	none (no result: APP transl inh, Ba/F3 V617F tox, MT stabilizer, BaF3 tox, IEC-6 tox)
